Published values gathered from unrelated publications.
Compare with care: the assays were run in different laboratories.
Target: Mitogen-activated protein kinase kinase kinase 20 (MAP3K20, Homo sapiens, UniProt Q9NYL2)

SMILES | assay | setting | measurement | result
CC(C)(C)c1nc2c(s1)c1nc(N)ncc1c1ccc(NS(=O)(=O)c3c(F)cccc3F)c(F)c12 | enzyme activity, inhibitor, radiometric | 1 µM | remaining activity | 103%
O=C(N1CCS(=O)(=O)CC1)N1C[C@H](c2ccc(OC(F)(F)F)cc2)C[C@H](c2nc(C3CC3)no2)C1 | cell-free assay, competition with immobilised ligand | 1 µM | remaining binding | 100%
COc1cc2nccc(Oc3ccc(NC(=O)c4c5n(n(-c6ccc(F)cc6)c4=O)CCCC5)cc3)c2cc1OC | enzyme activity, inhibitor | 0.1 µM | inhibition | -4%
O=C(Nc1cnn(-c2csc(C(=O)NC3COC3)c2)c1)Nc1ccccc1Cl | enzyme activity, inhibitor | 5 µM | remaining activity | 101%
Cc1c(C(=O)O)cc(-c2ccc(C3CCNCC3)cc2)c2ccc(-c3ccc(C(F)(F)F)cc3)cc12 | binding, competition with immobilised ligand | 1 µM | remaining binding | 100%
c1nc2c(Nc3ccc4c(c3)OCCO4)nc(Nc3ccc4c(c3)OCCO4)nc2[nH]1 | enzyme activity, inhibitor | 10 µM | activity vs control | 76%
COc1cc2ncnc(Nc3ccc(F)c(Cl)c3)c2cc1OCCCN1CCOCC1 | cell-free assay | 0.5 µM | remaining signal | 96.2%
COc1cccc2c(NCc3ccccc3)nc(-n3c(N)nc4ccccc43)nc12 | target engagement in cells, inhibitor, chemoproteomics | 20 mM | inhibition | -3.3%
O=C(NC[C@@H]1[C@H]2CN(C(=O)OCc3cc(C(F)(F)F)cc(C(F)(F)F)c3)C[C@@H]12)c1ccc2[nH]nnc2c1 | cell-free assay, competition with immobilised ligand | 1 µM | remaining binding | 86%
CCN1CCC2(CC1)NC(=O)c1c(c3ccc(Cl)c(Cl)c3n1C)C2C#N (racemic) | thermal stability, DSF | 10 µM | ΔTm | -0.3 °C
CCCCN(CCCC)C(=O)CN1C[C@H](c2cc(OC)c3c(c2)OCO3)[C@@H](C(=O)O)[C@@H]1CC(C)(C)CCC | cell-free assay, competition with immobilised ligand | 1 µM | remaining binding | 85.2%
Nc1ncnc2occ(-c3ccc(NC(=O)Nc4cc(C(F)(F)F)ccc4F)cc3)c12 | cell-free assay, inhibitor | 20 µM | remaining signal | 0.15%
CCCOc1ccc([C@H]2[C@H](C(=O)O)[C@@H](c3ccc4c(c3)OCO4)CN2CC(=O)Nc2c(CC)cccc2CC)cc1 | cell-free assay, competition with immobilised ligand | 1 µM | remaining binding | 90%
N#CCCc1ccc2c(c1)-c1[nH]c3ccc([N+](=O)[O-])cc3c1CC(=O)N2 | cell-free assay | 0.5 µM | remaining signal | 88.6%
Cn1c2c(c3ccc(Cl)c(Cl)c31)C(C#N)C1(CCOCC1)NC2=O (centres unmarked) | thermal stability, DSF | 10 µM | ΔTm | 0.1 °C
CNC(=O)c1cc2c(Oc3ccc(NC(=O)C4(C(=O)Nc5ccc(F)cc5)CC4)cc3)ccnc2cc1OC | enzyme activity, inhibitor, radiometric | 1 µM | inhibition | 82%
Cn1c2c(c3ccccc31)C(C#N)C(C)(C)NC2=O (centres unmarked) | thermal stability, DSF | 10 µM | ΔTm | -0.3 °C
CC(=O)N1CCC(c2ccc(C(=O)NC(=N)N)cc2C(F)(F)F)CC1 | cell-free assay, competition with immobilised ligand | 1 µM | remaining binding | 100%
Cn1c2c(c3ccc(Cl)c(Cl)c31)C(C#N)C(C)(C)NC2=O (centres unmarked) | thermal stability, DSF | 10 µM | ΔTm | 0.4 °C
Cc1nccc(COC(=O)N2C[C@@H]3[C@@H](CNC(=O)c4ccc5[nH]nnc5c4)[C@@H]3C2)n1 | cell-free assay, competition with immobilised ligand | 1 µM | remaining binding | 90%
CCCCNc1ncc2c(-c3ccc(F)cc3)nn(C[C@H]3CC[C@H](N)CC3)c2n1 | target engagement in cells, inhibitor, chemoproteomics | 20 mM | inhibition | 35.9%
Cn1c2c(Cl)c(Cl)ccc2c2cc[nH]c(=O)c21 | thermal stability, DSF | 10 µM | ΔTm | -0.2 °C
O=C1Nc2ccc(Cl)cc2C1=Cc1cc(Cl)c(O)c(Cl)c1 | cell-free assay | 0.5 µM | remaining signal | 77.4%
CNC(=O)c1ccc(Nc2ncc(C(F)(F)F)c(NCc3nccnc3N(C)S(C)(=O)=O)n2)cc1 | cell-free assay, competition with immobilised ligand | 0.1 µM | remaining binding | 100%
CCC1(CC)NC(=O)c2c(c3ccc(Cl)c(Cl)c3n2C)C1C#N (centres unmarked) | thermal stability, DSF | 10 µM | ΔTm | 0 °C
COc1cc(Cl)c(C(=O)N[C@@H](CN[C@H]2CC[C@@H](N)CC2)Cc2ccc(C#N)cc2)cc1-c1ccc(CN[C@H](C)c2ccc(C)cc2)o1 | enzyme activity, inhibitor | 1 µM | remaining activity | 97%
